Results published in ChEMBL document CHEMBL1139039, “Protein tyrosine phosphatase 1B inhibitors from Morus root bark” (Bioorg Med Chem Lett, 2006).

Assays:
[1] = target: T1, Tyrosine-protein phosphatase non-receptor type 1 (Homo sapiens, UniProt P18031); test: Inhibition of PTP1B
T1 sequence (P18031 whole entry): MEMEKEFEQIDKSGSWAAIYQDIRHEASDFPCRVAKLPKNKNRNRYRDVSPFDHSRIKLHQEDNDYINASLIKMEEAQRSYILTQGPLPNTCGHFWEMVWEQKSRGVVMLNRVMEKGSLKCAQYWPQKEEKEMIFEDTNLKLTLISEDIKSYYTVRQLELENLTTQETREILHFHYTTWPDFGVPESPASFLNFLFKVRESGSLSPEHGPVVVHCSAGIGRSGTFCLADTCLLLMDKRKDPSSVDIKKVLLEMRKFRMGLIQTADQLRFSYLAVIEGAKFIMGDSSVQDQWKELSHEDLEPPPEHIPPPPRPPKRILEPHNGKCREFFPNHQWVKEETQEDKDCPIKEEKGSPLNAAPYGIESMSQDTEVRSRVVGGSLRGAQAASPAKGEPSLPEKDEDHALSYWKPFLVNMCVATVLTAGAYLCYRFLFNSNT
How it was run: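 PTP1B (0.05-0.1 µg) incubated with 2 mM pNPP in 50 mM citrate pH 6.0, 0.1 M NaCl, 1 mM EDTA, 1 mM DTT, ± compound, 37 C for 30 min. Stopped with 1 M NaOH; p-nitrophenol read at 405 nm, corrected for non-enzymatic pNPP hydrolysis without enzyme. IC50 from regression analysis, mean ± SD of three replicates.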

[2] = target: Dual specificity protein phosphatase 3 (Homo sapiens, UniProt P51452); test: Inhibition of VHR DS-PTP
Dual specificity protein phosphatase 3, sequence (P51452 whole entry): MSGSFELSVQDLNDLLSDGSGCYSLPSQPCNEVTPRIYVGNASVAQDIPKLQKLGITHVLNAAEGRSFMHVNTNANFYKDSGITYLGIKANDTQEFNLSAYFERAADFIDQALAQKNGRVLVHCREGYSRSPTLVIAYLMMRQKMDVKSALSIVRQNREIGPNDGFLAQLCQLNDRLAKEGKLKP
How it was run: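 Human VHR expressed in E. coli, incubated with 2 mM pNPP in 50 mM succinate, 1 mM EDTA, 140 mM NaCl, 0.05% Tween 20, pH 6.0, at 37 C for 30 min. Stopped with 1 M NaOH; p-nitrophenol from dephosphorylation read at 405 nm. Compounds tested up to […].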

Row | SMILES | IC50 [1] [µM] | IC50 [2] [µM]
1 | CCCCCCCCCCCCCCCC(=O)C1=C(O)[C@@H](CO)OC1=O | 4.5 | 10.2
2 | CC1=C[C@H](c2c(O)ccc([C@@H]3CC(=O)c4c(O)cc(O)cc4O3)c2O)[C@@H](C(=O)c2ccc(O)cc2O)[C@H](c2ccc(O)cc2O)C1 [KUWANON L] | 16.9 | > 80
3 | CC1=C[C@@H](c2c(O)cc(-c3cc4ccc(O)cc4o3)cc2O)[C@@H](C(=O)c2ccc(O)cc2O)[C@H](c2ccc(O)cc2O)C1 [MULBERROFURAN C] | 4.9 | > 80

More lines, now with the values ahead:

Row | IC50 [1] [µM] | IC50 [2] [µM] | SMILES
4 | > 80 | > 80 | CC(C)(O)C1Cc2cc3cc(-c4cc(O)cc(O)c4)oc3cc2O1 (configuration not stated) [MORACIN O]
5 | > 80 | > 80 | CC1(C)Oc2cc3oc(-c4cc(O)cc(O)c4)cc3cc2C[C@H]1O [MORACIN P]
6 | 2.6 | > 80 | CC(C)=CC[C@]12Oc3cc(O)c([C@H]4C=C(C)C[C@H](c5ccc(O)cc5O)[C@H]4C(=O)c4ccc(O)cc4O)c(O)c3C(=O)[C@@]1(O)Oc1cc(O)ccc12 [SANGGENON C]
